DNMT1 inh: DNMT1 (human) enzyme inhibition. 0.83% of 360,000 active. P26358. inhibition (reported as % activation of signal), % at 10 µM. DNMT1 molecular beacon, Hinp1I cleavage, fluorescence; in the data active = inhibition above about 50%
Scp1 inh: Scp-1 (human) phosphatase inhibition; Q9GZU7; Recombinant Scp1, phosphopeptide, malachite green phosphate absorbance; inhibition, % at 20 µM; 0.88% of 340,000 active;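 active = inhibition above about 50% at 20 µM, limit read from the data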;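 note: plate controls were DMSO wells with enzyme for no effect and wells lacking enzyme for full effect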
Target sequence (Q9GZU7 76-261 limits assumed): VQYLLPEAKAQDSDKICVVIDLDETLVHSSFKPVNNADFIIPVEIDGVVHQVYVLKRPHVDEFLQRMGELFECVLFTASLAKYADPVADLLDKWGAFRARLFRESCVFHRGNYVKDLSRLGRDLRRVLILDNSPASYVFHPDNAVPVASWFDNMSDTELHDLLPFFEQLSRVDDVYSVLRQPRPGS
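Incubation: 45 min enzyme reaction at room temperature / System: truncated SCP-1 phosphatase (76-261aa) / Reagent: Phospho 17-mer peptide substrate / Buffer or medium: Acidic Tris acetate buffer with magnesium and detergent / Signal: absorbance at 630 nm / Doses: one concentration, 20 µM, with 1.0% DMSO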
LMPTP inh: blocks human LMPTP phosphatase; 0.22% of 360,000 active; recombinant LMPTP-A, OMFP fluorogenic substrate, fluorescence intensity; inhibition, % at 20 µM; P24666;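 active = compounds that cut the enzyme signal by at least half of the control window in the single-dose screen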;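 note: plate controls were DMSO wells with enzyme plus substrate for no effect and substrate without enzyme for full effect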
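Test system: LMPTP-A, protein tyrosine phosphatase of low molecular weight; Input: 0.625 nM enzyme; Incubation: 50 min dark incubation at room temperature; Signal: endpoint fluorescence intensity from OMFP dephosphorylation; Read-out basis: % inhibition versus control wells.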
SUMO1 PPI mod: alters human SUMO1 binding to SIM partners | SUMO1 binding to a labelled peptide, TR-FRET, 1 h | inhibition, % at 20 µM | 0.33% of 360,000 active | AID 602429; in the data active = inhibition above about 37%
Target sequence (P63165 whole entry, looked up): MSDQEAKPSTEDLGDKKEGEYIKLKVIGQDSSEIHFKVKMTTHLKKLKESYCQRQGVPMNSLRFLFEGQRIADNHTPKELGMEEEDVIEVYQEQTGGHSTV
STEP block: blocks human striatal-enriched tyrosine phosphatase. 0.25% of 360,000 active. recombinant STEP, OMFP fluorogenic substrate, fluorescence. P54829. inhibition, % at 20 µM;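 active = inhibition at 20 µM, scaled per plate between control wells, above about 37%, limit read from the data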;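 note: 0% = DMSO with enzyme and substrate and 100% = substrate only without enzyme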
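System: STEP phosphatase, cell-free reaction; Buffer or medium: Bis-Tris pH 6.0 buffer with DTT, detergent; Incubation: 20 min at room temperature, dark; Measured by: fluorescence, 480/540 nm.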
Active calls of the source: *; nt = no result given. In the library only some 1.7% were active in any assay of this set; here they are far more common.

SMILES	DNMT1 inh	Scp1 inh	LMPTP inh	SUMO1 PPI mod	STEP block
CCN(CC)S(=O)(=O)c1cc(C(=O)Nc2cc(S(=O)(=O)N3CCOCC3)ccc2N2CCN(C)CC2)ccc1C	-1	-8	-1	2	2
Cc1ccc(S(=O)(=O)c2c(N)n(CCC(C)C)c3nc4ccccc4nc23)cc1	29	-1	6	42*	2
CC(=O)Nc1sc2c(c1C#N)CCN(Cc1ccccc1)C2	1	-5	-2	4	3
CCOn1c(=O)c(-c2ccccc2)[n+]([O-])c2ccccc21	0	-13	-1	-29	-2
Nc1ccc2c(c1)C/C(=C/c1ccco1)C2=O	88*	73*	67*	40*	10
COc1cccc(C(=O)NC(=S)N2c3ccccc3CC2C)c1OC (stereo unspecified)	3	-6	-1	43*	-1
Cc1cc(=O)oc2cc(OCc3ccc(C(=O)OCC(=O)NC4CCS(=O)(=O)C4)cc3)ccc12 (stereo unspecified)	20	50	13	57*	6
O=C1C(=Cc2cn(-c3ccccc3)nc2-c2ccc(OCc3ccccc3)cc2)SC(=S)N1CCS(=O)(=O)O	-59	nt	88*	90*	10
Nc1ccc2nc3c(=O)n(C4CCCCC4)c(=O)[nH]c3nc2c1	34	-9	-2	-21	-60
Nc1ccc2nc3c(=O)n(CCc4ccccc4)c(=O)[nH]c3nc2c1	51*	-2	3	-36	-75
CN(C(=O)c1cccc(NC(=O)Cc2cccc(NC(=O)C3CCN(C(=O)c4ccccc4)CC3)c2)c1)C1CCCC1	5	4	-3	8	-3
CC1CCC(NC(=O)COC(=O)C2=NN(c3ccccc3)C(=O)CC2)CC1 (stereo unspecified)	0	-2	-1	1	0
O=C(CC[C@H]1O[C@@H](n2ccc(=O)[nH]c2=O)[C@H](O)[C@@H]1O)N[C@H](Cc1ccccc1)C(=O)NCc1ccc2c(c1)OCO2	0	nt	-1	-1	-1
O=C(Nc1ccc(F)cc1F)c1noc2c1CCC2	88*	79*	14	4	22
CCCC(=O)O[C@]1(C(=O)COC(C)=O)CC[C@H]2[C@@H]3C[C@H](F)C4=CC(=O)C=C[C@]4(C)[C@@]3(F)[C@@H](O)C[C@@]21C	-5	-14	0	-1	-1
Nc1cccc2c(O)cc(S(=O)(=O)O)cc12	114*	93*	78*	76*	92*
O=C(CCO)c1ccc(O)cc1	16	69*	5	14	2
CS(=O)(=O)c1ccc(C(=O)OCC(=O)NCc2cccs2)cc1[N+](=O)[O-]	71*	-3	0	-13	22
Cc1nc2cc(-c3ccsc3-n3c(C)ccc3C)[nH]n2c(=O)c1Cl	44	25	50	41*	-2
O=C(COC(=O)c1ccc(Br)o1)Nc1nc2c(F)c(F)c(F)cc2s1	10	35	60*	4	14
COc1ccccc1-c1nn(Cc2ccccc2)cc1C(=O)NCC(c1ccco1)N1CCCC1 (stereo unspecified)	-23	1	-2	-1	1
CCn1cc(C(=O)O)c(=O)c2cc(F)c(N3CCN(C(=S)NC(=O)c4cccc(C)c4)CC3)cc21	-3	-12	60*	5	2
CC1CN(S(=O)(=O)c2cccc(C(=O)OCc3cc(=O)oc4cc(O)ccc34)c2)CC(C)O1 (stereo unspecified)	14	18	3	1	-2
Cc1nn(Cc2ccc(C(=O)N3CCN(C(=O)c4ccco4)CC3)o2)c(C)c1[N+](=O)[O-]	-1	-2	0	4	-2
Cc1ccccc1S(=O)(=O)NC(=NCc1ccc(F)cc1)c1ccccc1	-5	-8	0	3	0
SMILES	DNMT1 inh	Scp1 inh	LMPTP inh	SUMO1 PPI mod	STEP block
N#Cc1c(NC(=O)/C=C/C(=O)O)sc2c1CCN(Cc1ccccc1)C2	37	68*	47*	10	2
CC(C)CC(=O)c1c[nH]c(C(=O)NCCCN2CCOCC2)c1	3	-8	-1	45*	1
CCOC(=O)Nc1cc2c(c(N)n1)N=C(c1ccccc1)CN2	53*	15	2	-42	0
Cc1ccccc1-c1cccc([C@@H]2C[C@H]3[C@H](CON3C)CN2C(=O)C(C)(C)C)c1	1	-8	-1	3	-2
COc1ccccc1C(=O)NCCN1CCCC1	2	nt	-6	1	2
Nc1ccc2c(c1Cl)C(=O)c1ccc(N)c(Cl)c1C2=O	81*	90*	82*	109*	99*
O=C(COC(=O)COc1ccccc1)Nc1ccc(Br)cc1Br	4	0	-1	33	-2
